# Activity calls are given as the source filed them. The rule behind the calls is not given here.
# What was measured:
# [1] = molecular target: T1, 5-hydroxytryptamine receptor 2C (Homo sapiens) (UniProt P28335); assay: Positive allosteric modulation of human 5-HT2C receptor expressed in human HeLa-K1 cells assessed as potentiation of 5-HT-induced inositol monophosphate release at 10 uM after 20 mins by HTRF assay relative to control; format: functional, cell-based
# T1 sequence (whole entry): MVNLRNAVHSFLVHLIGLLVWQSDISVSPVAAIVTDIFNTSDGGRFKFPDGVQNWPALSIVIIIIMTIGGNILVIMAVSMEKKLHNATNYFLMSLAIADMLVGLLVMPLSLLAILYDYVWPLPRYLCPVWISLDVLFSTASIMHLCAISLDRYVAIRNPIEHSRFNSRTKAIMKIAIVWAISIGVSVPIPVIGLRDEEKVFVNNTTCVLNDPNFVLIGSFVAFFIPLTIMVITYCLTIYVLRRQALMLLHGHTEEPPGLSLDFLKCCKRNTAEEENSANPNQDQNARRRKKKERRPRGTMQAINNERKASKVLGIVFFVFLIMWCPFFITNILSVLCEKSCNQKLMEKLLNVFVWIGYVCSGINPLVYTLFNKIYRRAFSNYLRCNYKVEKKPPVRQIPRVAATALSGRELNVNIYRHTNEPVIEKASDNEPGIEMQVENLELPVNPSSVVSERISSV
# Summary of the method: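 IP-One HTRF assay in CHO-K1 cells (human 5-HT2A, 5-HT2B) or HeLa-K1 cells (human 5-HT2C), seeded and grown 24 h at 37 °C. Test compound and/or 5-HT added in stimulation buffer, then 20 min at 37 °C before IP1 read-out. Data normalized to 5-HT maximal effect and fitted by nonlinear regression. Triplicates, mean ± SD.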
# Rattus norvegicus [2] = organism: Rattus norvegicus; assay: Toxicity in Wistar rat assessed as induction of malaise at 0.4 M measured 30 mins for 2 days by conditioned taste aversion test; conditions: in vivo, 0.5 h
# Summary of the method: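 Rats water-deprived 24 h, then trained to drink from a graded bottle in 30 min sessions for 4 days. On day 5, 0.1% saccharin replaced water, and 30 min later rats got ip vehicle, compound (2 mg/kg) or LiCl (0.4 M, 7.5 mL/kg). Water intake was recorded over 30 min on the next 2 days, then a water or saccharin choice was measured.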
# Rattus norvegicus [3] = assay: Antiobesity activity in Wistar rat assessed as reduction in food intake at 2 mg/kg, ip measured up to 4 hrs; format: functional, organism-based
# Summary of the method: (§1)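 Male Wistar rats, 200−250 g, aged 10−12 weeks, food-deprived 16 h before refeeding. Compound given ip in sterile saline; food and water intake measured at 30, 60, 120 and 240 min after food presentation. Where used, antagonist (3 mg/kg, ip) or other pretreatments were injected 30 min before the compound. Mean ± SEM, at least eight rats per group.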
# Rattus norvegicus [4] = assay: Antiobesity activity in Wistar rat assessed as reduction in food intake at 2 mg/kg, ip after 4 hrs; format: functional, organism-based; summary of the method: as §1
# Rattus norvegicus [5] = assay: Antiobesity activity in Wistar rat assessed as reduction in food intake at 2 mg/kg, ip after 4 hrs in presence of 5-HT2C antagonist SB-242084; format: functional, organism-based; summary of the method: as §1
Compound,Activity [1] [%],other results
Brc1ccc(Cn2cc(CNc3cccnc3)c3ccccc32)cc1,6,–
N#Cc1ccc(Cn2cc(CNc3cccnc3)c3ccccc32)cc1,7,–
Fc1cc(Cl)ccc1Cn1cc(CNc2cccnc2)c2ccccc21,9,–
c1ccc(Cn2cc(CNc3cccnc3)c3ccccc32)nc1,0,–
N#Cc1ccccc1Cn1cc(CNc2cccnc2)c2ccccc21,7,–
COc1cccc(Cn2cc(CNc3cccnc3)c3ccccc32)c1,0,–
Cc1ccc(Cn2cc(CNc3cccnc3)c3ccccc32)cc1,24,–
Cc1ccccc1Cn1cc(CNc2cccnc2)c2ccccc21,7,–
COc1ccc(Cn2cc(CNc3cccnc3)c3ccccc32)cc1,6,–
c1cncc(Cn2cc(CNc3cccnc3)c3ccccc32)c1,25,–
[Cl-].[Li+] [CHLOROLITHIUM],–,Activity (Rattus norvegicus [2]): Toxic
Brc1cccc(Cn2cc(CNc3cccnc3)c3ccccc32)c1,7,–
O=C1Nc2cc(Cl)c(Cl)cc2N2CCNC[C@H]12,–,Activity (Rattus norvegicus [3]): Active; Activity (Rattus norvegicus [4]): inactive; Activity (Rattus norvegicus [5]): inactive
N#Cc1cccc(Cn2cc(CNc3cccnc3)c3ccccc32)c1,22,–
Cc1ccncc1NCc1cn(Cc2ccccc2)c2ccccc12,21,–
c1cncc(NCc2cn(CC3CC3)c3ccccc23)c1,0,–
Cc1ncccc1NCc1cn(Cc2ccccc2)c2ccccc12,0,–
c1ccc(Cn2cc(CNc3ccnnc3)c3ccccc32)cc1,0,–
Cc1cccc(Cn2cc(CNc3cccnc3)c3ccccc32)c1,27,–

# — ChEMBL document CHEMBL4028890, “A Positive Allosteric Modulator of the Serotonin 5-HT2C Receptor for Obesity” (J Med Chem, 2017)
